{
  "source": "ChEMBL document CHEMBL1667767",
  "about": "“Triazole incorporated pyridazinones as a new class of antihypertensive agents: design, synthesis and in vivo screening” (2011)",
  "data": [
    {"test_system": "Rattus norvegicus", "assay": "Antihypertensive activity against methyl prednisolone acetate-induced hypertension in albino rat assessed as reduction in mean arterial pressure at 20 mg/kg, ip after 1 hr by tail-cuff method", "type": "functional, Artery", "parameters": "scale not given: the % may be the effect or the level left", "conditions": "route intraperitoneal", "outline": "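Rats were albino, 200–250 g, and restrainer-trained for 10 min/day over 1 week. They were made hypertensive with s.c. methyl prednisolone acetate at 20 mg/kg/wk for 2 weeks. Each compound was suspended in 1% CMC and given i.p. at 20 mg/kg. Mean arterial BP was measured 1 h after dosing in conscious animals by CODA tail-cuff. Data are mean ± SEM, analysed by ANOVA and Dunnett test against the hypertensive control.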", "units": {"Activity": "%"}, "values": [
      {"smiles": "O=C1CCC(c2ccccc2)=NN1c1n[nH]c(=S)n1-c1ccccc1", "Activity": 30.01},
      {"smiles": "O=C1CCC(c2ccccc2)=NN1c1n[nH]c(=S)n1-c1ccc(Cl)cc1", "Activity": 24.84},
      {"smiles": "Cc1ccc(-n2c(N3N=C(c4ccccc4)CCC3=O)n[nH]c2=S)cc1", "Activity": 38.83},
      {"smiles": "Cc1ccc(C2=NN(c3n[nH]c(=S)n3-c3ccccc3)C(=O)CC2)cc1", "Activity": 27.3},
      {"smiles": "Cc1ccc(C2=NN(c3n[nH]c(=S)n3-c3ccc(Cl)cc3)C(=O)CC2)cc1", "Activity": 41.84},
      {"smiles": "Cc1ccc(C2=NN(c3n[nH]c(=S)n3-c3ccc(C)cc3)C(=O)CC2)cc1", "Activity": 31.25},
      {"smiles": "COc1ccc(C2=NN(c3n[nH]c(=S)n3-c3ccccc3)C(=O)CC2)cc1", "Activity": 32.48},
      {"smiles": "COc1ccc(C2=NN(c3n[nH]c(=S)n3-c3ccc(Cl)cc3)C(=O)CC2)cc1", "Activity": 16.09},
      {"smiles": "COc1ccc(C2=NN(c3n[nH]c(=S)n3-c3ccc(C)cc3)C(=O)CC2)cc1", "Activity": 40.98},
      {"smiles": "CCc1ccc(C2=NN(c3n[nH]c(=S)n3-c3ccccc3)C(=O)CC2)cc1", "Activity": 38.88},
      {"smiles": "CCc1ccc(C2=NN(c3n[nH]c(=S)n3-c3ccc(Cl)cc3)C(=O)CC2)cc1", "Activity": 42.11},
      {"smiles": "CCc1ccc(C2=NN(c3n[nH]c(=S)n3-c3ccc(C)cc3)C(=O)CC2)cc1", "Activity": 32.97},
      {"smiles": "CC(C)Cc1ccc(C2=NN(c3n[nH]c(=S)n3-c3ccccc3)C(=O)CC2)cc1", "Activity": 30.51},
      {"smiles": "CC(C)Cc1ccc(C2=NN(c3n[nH]c(=S)n3-c3ccc(Cl)cc3)C(=O)CC2)cc1", "Activity": 15.85},
      {"smiles": "Cc1ccc(-n2c(N3N=C(c4ccc(CC(C)C)cc4)CCC3=O)n[nH]c2=S)cc1", "Activity": 12.5},
      {"smiles": "O=C1CCC(c2ccc(-c3ccccc3)cc2)=NN1c1n[nH]c(=S)n1-c1ccccc1", "Activity": 10.67},
      {"smiles": "O=C1CCC(c2ccc(-c3ccccc3)cc2)=NN1c1n[nH]c(=S)n1-c1ccc(Cl)cc1", "Activity": 14.37},
      {"smiles": "Cc1ccc(-n2c(N3N=C(c4ccc(-c5ccccc5)cc4)CCC3=O)n[nH]c2=S)cc1", "Activity": 13.13},
      {"smiles": "O=C1CCC(c2ccc(Cl)cc2)=NN1c1n[nH]c(=S)n1-c1ccccc1", "Activity": 12.52},
      {"smiles": "O=C1CCC(c2ccc(Cl)cc2)=NN1c1n[nH]c(=S)n1-c1ccc(Cl)cc1", "Activity": 11.29},
      {"smiles": "Cc1ccc(-n2c(N3N=C(c4ccc(Cl)cc4)CCC3=O)n[nH]c2=S)cc1", "Activity": 11.53}
    ]},
    {"test_system": "Rattus norvegicus", "assay": "Antihypertensive activity against methyl prednisolone acetate-induced hypertension in albino rat assessed as reduction in mean arterial pressure at 14 mg/kg, ip after 1 hr by tail-cuff method", "type": "functional, Artery", "parameters": "scale not given: the % may be the effect or the level left", "conditions": "route intraperitoneal", "outline": "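Albino rats of 200–250 g were trained in a restrainer for 10 min daily for 1 week. Hypertension was induced by s.c. methyl prednisolone acetate at 20 mg/kg/wk for 2 weeks, with an untreated control group kept alongside. Drug was given i.p. and mean arterial BP was read 1 h later in conscious rats by CODA tail-cuff. Results are mean ± SEM, compared with the hypertensive control by ANOVA and Dunnett test.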", "units": {"Activity": "%"}, "values": [
      {"smiles": "CC(C)NCC(O)COc1cccc2ccccc12", "note": "(configuration not stated) [PROPRANOLOL]", "Activity": 41.4}
    ]}
  ]
}
